Consider six compounds from ChEMBL document CHEMBL4196223 (J Med Chem, 2018).

The inhibition is how much of the control response was suppressed. By IC50 is commonly meant the concentration needed to halve the response being measured.

Where a SMILES comes first, the peptide text is derived from it. Bridges are numbered along the chain shown (N, C = ends). Bounds are passed on as bounds.

Common to all, as to type: cell-based
The target in test [1] is Nicotinic acetylcholine receptor alpha6/alpha3/beta4 (Rattus norvegicus) (UniProt P04757+P12392+P43143). Briefly: Antagonist activity at rat alpha6/alpha3beta4 nAChR nACHR expressed in Xenopus laevis oocytes assessed as inhibition of acetyl choline-induced membrane currents at 10 uM pre-incubated for 5 mins prior to acetyl choline pulse at -70 mV potential by two-electrode voltage clamp assay.

Test [2] addresses Neuronal acetylcholine receptor; alpha3/beta4 (Rattus norvegicus) (UniProt P04757+P12392). Briefly: Antagonist activity at rat alpha3beta4 nACHR expressed in Xenopus laevis oocytes assessed as inhibition of acetyl choline-induced membrane currents at 10 uM pre-incubated for 5 mins prior to acetyl choline pulse at -70 mV potential by two-electrode voltage clamp assay. A general note: Two-electrode voltage clamp holds a large cell at a set potential and records current.

Test [3] deals with Nicotinic acetylcholine receptor alpha6/alpha3/beta4 (Rattus norvegicus, UniProt P04757+P12392+P43143). As to the kind of experiment: Antagonist activity at rat alpha6/alpha3beta4 nAChR nACHR expressed in Xenopus laevis oocytes assessed as inhibition of acetyl choline-induced membrane currents pre-incubated for 5 mins prior to acetyl choline pulse at -70 mV potential by two-electrode voltage clamp assay. The method in brief: (§1)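 Rat subunit cRNAs (equimolar, ≥10 ng each) were expressed in oocytes held at 17 °C in ND96 and clamped at -70 mV 2-5 days after injection. Perfusate was ND96 with 0.1 mg/mL BSA and 1 µM atropine. After 5 min toxin exposure, 100 µM ACh was applied for 1 s/min. % response was fitted to a Hill equation for IC50 and nH, at room temperature, n=3-6.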

The target in test [4] is Neuronal acetylcholine receptor; alpha3/beta4 (Rattus norvegicus, UniProt P04757+P12392). As to the kind of experiment: Antagonist activity at rat alpha3beta4 nACHR expressed in Xenopus laevis oocytes assessed as inhibition of acetyl choline-induced membrane currents pre-incubated for 5 mins prior to acetyl choline pulse at -70 mV potential by two-electrode voltage clamp assay. The method in brief: as §1

Test [5] has as its target Neuronal acetylcholine receptor subunit alpha-7 (Rattus norvegicus, UniProt Q05941). Briefly: Antagonist activity at rat alpha7 nACHR expressed in Xenopus laevis oocytes assessed as inhibition of acetyl choline-induced membrane currents pre-incubated for 5 mins prior to acetyl choline pulse at -70 mV potential by two-electrode voltage clamp assay.
Test [6] addresses Nicotinic acetylcholine receptor alpha9/alpha10 (Rattus norvegicus, UniProt P43144+Q9JLB5). As to the kind of experiment: Antagonist activity at rat alpha9alpha10 nACHR expressed in Xenopus laevis oocytes assessed as inhibition of acetyl choline-induced membrane currents pre-incubated for 5 mins prior to acetyl choline pulse at -70 mV potential by two-electrode voltage clamp assay.

Neuronal acetylcholine receptor; alpha3/beta4, sequence (P04757 whole entry): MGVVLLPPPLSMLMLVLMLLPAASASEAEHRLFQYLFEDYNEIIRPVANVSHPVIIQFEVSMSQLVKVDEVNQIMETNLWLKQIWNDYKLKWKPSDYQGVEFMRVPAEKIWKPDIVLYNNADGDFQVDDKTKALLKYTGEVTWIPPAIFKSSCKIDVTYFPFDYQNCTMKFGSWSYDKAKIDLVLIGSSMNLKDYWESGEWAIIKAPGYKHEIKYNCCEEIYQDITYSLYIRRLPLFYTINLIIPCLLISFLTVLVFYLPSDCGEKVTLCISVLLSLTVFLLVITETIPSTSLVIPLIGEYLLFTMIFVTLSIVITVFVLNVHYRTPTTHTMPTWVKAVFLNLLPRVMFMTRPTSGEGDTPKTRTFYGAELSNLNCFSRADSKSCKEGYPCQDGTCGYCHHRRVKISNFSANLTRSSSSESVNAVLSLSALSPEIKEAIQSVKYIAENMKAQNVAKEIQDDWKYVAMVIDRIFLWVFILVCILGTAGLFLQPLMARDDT
Neuronal acetylcholine receptor; alpha3/beta4, sequence (P12392 whole entry): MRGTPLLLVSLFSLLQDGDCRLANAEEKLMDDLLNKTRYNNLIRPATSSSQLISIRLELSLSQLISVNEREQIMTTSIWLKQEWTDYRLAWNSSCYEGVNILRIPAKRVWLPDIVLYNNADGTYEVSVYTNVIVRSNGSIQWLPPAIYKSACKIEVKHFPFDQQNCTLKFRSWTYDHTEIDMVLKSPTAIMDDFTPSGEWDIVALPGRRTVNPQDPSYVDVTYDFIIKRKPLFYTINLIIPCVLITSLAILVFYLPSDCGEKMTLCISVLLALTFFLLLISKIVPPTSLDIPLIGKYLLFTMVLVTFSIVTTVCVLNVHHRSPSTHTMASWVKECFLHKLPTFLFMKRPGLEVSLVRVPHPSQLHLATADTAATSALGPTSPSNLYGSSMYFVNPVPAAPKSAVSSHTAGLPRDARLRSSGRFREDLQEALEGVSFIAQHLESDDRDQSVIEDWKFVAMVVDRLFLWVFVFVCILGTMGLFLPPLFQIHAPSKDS
Nicotinic acetylcholine receptor alpha6/alpha3/beta4, sequence (P04757 whole entry): as the sequence (P04757 whole entry) above
Nicotinic acetylcholine receptor alpha6/alpha3/beta4, sequence (P12392 whole entry): as the sequence (P12392 whole entry) above
Nicotinic acetylcholine receptor alpha6/alpha3/beta4, sequence (P43143 whole entry): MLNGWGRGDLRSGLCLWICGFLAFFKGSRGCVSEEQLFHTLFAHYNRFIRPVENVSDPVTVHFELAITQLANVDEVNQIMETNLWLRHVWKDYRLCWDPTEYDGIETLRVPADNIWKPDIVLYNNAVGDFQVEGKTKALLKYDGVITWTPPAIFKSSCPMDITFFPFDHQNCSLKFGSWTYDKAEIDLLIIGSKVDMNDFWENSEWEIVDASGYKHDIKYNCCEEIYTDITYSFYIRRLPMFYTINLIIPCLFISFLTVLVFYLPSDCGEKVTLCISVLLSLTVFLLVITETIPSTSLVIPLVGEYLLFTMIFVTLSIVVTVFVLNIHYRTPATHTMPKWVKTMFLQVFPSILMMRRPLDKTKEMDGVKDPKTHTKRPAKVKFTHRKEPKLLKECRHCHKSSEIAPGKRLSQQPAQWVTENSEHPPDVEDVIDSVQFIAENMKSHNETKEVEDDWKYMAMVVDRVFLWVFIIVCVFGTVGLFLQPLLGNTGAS
Nicotinic acetylcholine receptor alpha9/alpha10, sequence (P43144 whole entry): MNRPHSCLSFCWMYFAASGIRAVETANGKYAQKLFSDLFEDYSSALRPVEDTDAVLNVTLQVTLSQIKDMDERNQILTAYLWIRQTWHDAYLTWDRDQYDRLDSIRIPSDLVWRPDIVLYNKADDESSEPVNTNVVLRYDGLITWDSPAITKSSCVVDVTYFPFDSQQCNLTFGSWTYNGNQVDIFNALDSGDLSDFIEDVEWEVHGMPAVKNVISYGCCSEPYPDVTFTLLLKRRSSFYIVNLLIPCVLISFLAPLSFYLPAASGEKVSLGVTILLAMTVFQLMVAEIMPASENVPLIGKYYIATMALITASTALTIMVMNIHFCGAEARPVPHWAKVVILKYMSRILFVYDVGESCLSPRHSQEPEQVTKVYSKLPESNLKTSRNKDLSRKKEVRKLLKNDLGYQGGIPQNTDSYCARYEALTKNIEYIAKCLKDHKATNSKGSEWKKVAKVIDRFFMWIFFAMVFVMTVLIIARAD
Nicotinic acetylcholine receptor alpha9/alpha10, sequence (Q9JLB5 whole entry): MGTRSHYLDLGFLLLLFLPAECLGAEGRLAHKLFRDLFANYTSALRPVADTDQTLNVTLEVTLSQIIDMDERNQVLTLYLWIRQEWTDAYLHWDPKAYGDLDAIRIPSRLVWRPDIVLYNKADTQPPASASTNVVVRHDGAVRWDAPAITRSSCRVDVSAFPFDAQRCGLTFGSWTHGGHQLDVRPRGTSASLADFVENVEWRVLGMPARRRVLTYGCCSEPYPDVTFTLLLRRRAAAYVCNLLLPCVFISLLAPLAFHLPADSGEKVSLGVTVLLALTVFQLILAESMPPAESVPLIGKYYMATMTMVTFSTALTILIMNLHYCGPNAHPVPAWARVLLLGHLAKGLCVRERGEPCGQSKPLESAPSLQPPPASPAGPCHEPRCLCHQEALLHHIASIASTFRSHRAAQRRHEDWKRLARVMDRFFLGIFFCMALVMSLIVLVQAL
Neuronal acetylcholine receptor subunit alpha-7, sequence (Q05941 whole entry): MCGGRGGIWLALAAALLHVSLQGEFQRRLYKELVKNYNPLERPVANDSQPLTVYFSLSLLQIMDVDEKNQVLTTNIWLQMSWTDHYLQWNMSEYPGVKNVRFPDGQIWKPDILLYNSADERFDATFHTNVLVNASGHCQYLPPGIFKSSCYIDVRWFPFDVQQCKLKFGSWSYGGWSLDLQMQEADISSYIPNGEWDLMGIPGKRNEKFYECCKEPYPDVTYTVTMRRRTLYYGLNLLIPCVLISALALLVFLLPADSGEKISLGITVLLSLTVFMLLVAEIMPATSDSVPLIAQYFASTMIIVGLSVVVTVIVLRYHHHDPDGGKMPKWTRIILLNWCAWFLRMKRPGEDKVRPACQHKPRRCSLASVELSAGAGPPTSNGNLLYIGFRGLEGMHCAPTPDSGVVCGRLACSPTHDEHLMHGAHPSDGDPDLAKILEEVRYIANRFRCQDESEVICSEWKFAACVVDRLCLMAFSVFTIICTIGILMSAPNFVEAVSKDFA

For the compound `CC[C@H](C)[C@@H]1NC(=O)[C@@H]2CCCN2C(=O)[C@H](CO)NC(=O)[C@H](CCSC)NC(=O)[C@H](C)NC(=O)[C@H](CC(=O)O)NC(=O)[C@@H]2CSSC[C@H](NC(=O)CN)C(=O)N[C@@H](CSSC[C@@H](C(N)=O)NC1=O)C(=O)N[C@@H](CO)C(=O)N[C@@H](Cc1cnc[nH]1)C(=O)N1CCC[C@H]1C(=O)N[C@@H](C(C)C)C(=O)N2`, the inhibition in test [1] is below 50%.

As for `CC[C@H](C)[C@@H]1NC(=O)[C@@H]2CCCN2C(=O)[C@H](CO)NC(=O)[C@H](CCSC)NC(=O)[C@H](C)NC(=O)[C@H](CC(=O)O)NC(=O)[C@@H]2CSSC[C@H](NC(=O)CN)C(=O)N[C@@H](CSSC[C@@H](C(N)=O)NC1=O)C(=O)N[C@@H](CO)C(=O)N[C@@H](Cc1cnc[nH]1)C(=O)N1CCC[C@H]1C(=O)N[C@H](C(C)C)C(=O)N2`, the inhibition in test [2] and in test [1] was below 50% in each case.

`CC[C@H](C)[C@@H]1NC(=O)[C@@H]2CCCN2C(=O)[C@H](CO)NC(=O)[C@H](CCSC)NC(=O)[C@H](C)NC(=O)[C@H](CCC(=O)O)NC(=O)[C@@H]2CSSC[C@H](NC(=O)CN)C(=O)N[C@@H](CSSC[C@@H](C(N)=O)NC1=O)C(=O)N[C@@H](CO)C(=O)N[C@@H](Cc1cnc[nH]1)C(=O)N1CCC[C@H]1C(=O)N[C@@H](C(C)C)C(=O)N2` (H-GCCSHPVCEAMSPIC-NH2; disulfide 2-8, 3-15): the inhibition in test [1] was below 50%.

`CC[C@H](C)[C@@H]1NC(=O)[C@@H]2CCCN2C(=O)[C@H](CO)NC(=O)[C@H](CCSC)NC(=O)[C@H](C)NC(=O)[C@H](Cc2ccccc2)NC(=O)[C@@H]2CSSC[C@H](NC(=O)CN)C(=O)N[C@@H](CSSC[C@@H](C(N)=O)NC1=O)C(=O)N[C@@H](CO)C(=O)N[C@@H](Cc1cnc[nH]1)C(=O)N1CCC[C@H]1C(=O)N[C@@H](C(C)C)C(=O)N2` (H-GCCSHPVCFAMSPIC-NH2; disulfide 2-8, 3-15): the IC50 in test [3] was found to be 10 nM; in test [4], 11 nM.

For the compound `CC[C@H](C)[C@@H]1NC(=O)[C@@H]2CCCN2C(=O)[C@H](CO)NC(=O)[C@H](CCSC)NC(=O)[C@H](C)NC(=O)[C@H](Cc2cnc[nH]2)NC(=O)[C@@H]2CSSC[C@H](NC(=O)CN)C(=O)N[C@@H](CSSC[C@@H](C(N)=O)NC1=O)C(=O)N[C@@H](CO)C(=O)N[C@@H](Cc1cnc[nH]1)C(=O)N1CCC[C@H]1C(=O)N[C@@H](C(C)C)C(=O)N2` (H-GCCSHPVCHAMSPIC-NH2; disulfide 2-8, 3-15), the IC50 in test [3] was found to be 19 nM; in test [4], 2 nM.

Turning to `CC[C@H](C)[C@@H]1NC(=O)[C@@H]2CCCN2C(=O)[C@H](CO)NC(=O)[C@H](CCSC)NC(=O)[C@H](C)NC(=O)[C@H](CCCCN)NC(=O)[C@@H]2CSSC[C@H](NC(=O)CN)C(=O)N[C@@H](CSSC[C@@H](C(N)=O)NC1=O)C(=O)N[C@@H](CO)C(=O)N[C@@H](Cc1cnc[nH]1)C(=O)N1CCC[C@H]1C(=O)N[C@@H](C(C)C)C(=O)N2` (H-GCCSHPVCKAMSPIC-NH2; disulfide 2-8, 3-15), the IC50 in test [5] and in test [6] was above 10000 nM throughout.
